# Sampled rows, rich in hits. Any-hit rate of the full collection: about 1.8%.
# CHRM5 antagonist = human M5 muscarinic receptor antagonists, primary screen, CHO cells, Fluo-8 calcium fluorescence; CHO-hM5 cells, ACh EC80; inhibition, % at 3 µM; actives 0.59% (n = 360,000); AID 624040, 2012;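 active = inhibition above a per-plate cutoff, the mean of that plate's test compounds plus 3 SD, cut at about 27% in these data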;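 note: 0% = acetylcholine EC80 with DMSO and 100% = DMSO without agonist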
# Target sequence (P08912 whole entry, looked up): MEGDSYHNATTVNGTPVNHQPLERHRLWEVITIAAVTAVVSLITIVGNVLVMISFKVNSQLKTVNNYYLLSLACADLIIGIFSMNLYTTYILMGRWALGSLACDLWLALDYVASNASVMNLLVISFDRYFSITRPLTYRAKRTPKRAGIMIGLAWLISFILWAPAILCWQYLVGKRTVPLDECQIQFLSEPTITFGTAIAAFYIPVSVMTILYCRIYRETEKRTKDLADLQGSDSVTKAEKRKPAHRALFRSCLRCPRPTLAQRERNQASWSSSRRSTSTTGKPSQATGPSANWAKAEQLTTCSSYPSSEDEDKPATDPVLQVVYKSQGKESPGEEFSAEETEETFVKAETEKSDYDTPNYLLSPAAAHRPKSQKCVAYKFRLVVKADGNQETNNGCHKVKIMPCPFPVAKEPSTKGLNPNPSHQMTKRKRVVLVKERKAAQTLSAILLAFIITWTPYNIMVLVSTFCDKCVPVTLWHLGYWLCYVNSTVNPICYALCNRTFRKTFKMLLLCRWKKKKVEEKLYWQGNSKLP
# M5 PAM = human M5 muscarinic receptor positive allosteric modulators, primary screen, CHO-K1 cells, Fluo-8 calcium fluorescence | CHO-K1 hM5, ACh EC20 PAM; 0% = ACh EC20, 100% = ACh EC100 | actives 0.3% (n = 360,000) | AID 624038, 2012 | activation, % at 3 µM;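 active = activation above the run cutoff, the mean activation of all test compounds plus 3 SD, cut at about 18% in these data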
#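 Test system: CHO-K1 hM5 cells / Doses: single-point, 3 µM nominal / Times: Post-acetylcholine fluorescence recording 140 s / Technique: Fluo-8 calcium fluorescence / Measure: Max/basal fluorescence ratio as % of EC20–EC100 ACh window / Benchmarks: low control EC20 acetylcholine (0%), high control EC100 acetylcholine (100%) / Replicates: one well per compound, no replicates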
# M4 ag = human M4 muscarinic receptor agonists, primary screen, CHO-K1 cells, Fluo-8 calcium fluorescence. Muscarinic acetylcholine receptor M4 (Homo sapiens), P08173. CHO-K1 hM4/Gqi5; vehicle 0%, full acetylcholine response 100%. activation, % at 3 µM. AID 624127, 2012. actives 0.14% (n = 360,000);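 active = activation above the run mean over all test wells plus 3 SD, cut at about 32% in these data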;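 note: peak over basal fluorescence ratio per well then scaled between controls; 0% = DMSO wells and 100% = acetylcholine at EC100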
# CHRM4 PAM = human M4 muscarinic receptor positive allosteric modulators, primary screen, CHO-K1 cells, Fluo-8 calcium fluorescence. CHO-K1 hM4/Gqi5, ACh EC20; 0% = ACh EC20, 100% = maximal ACh. activation, % at 3 µM. actives 0.4% (n = 360,000). AID 624126, 2012;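 active = activation above its plate's cutoff, the mean activation of sample wells plus 3 SD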
# M4 antag = human M4 muscarinic receptor antagonists, primary screen, CHO cells, Fluo-8 calcium fluorescence; CHO-hM4 cells, ACh EC80; inhibition, % at 3 µM; actives 0.73% (n = 360,000); AID 624125, 2012;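 active = inhibition above its plate's cutoff, the mean inhibition of sample wells plus 3 SD, cut at about 27% in these data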;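 note: 0% = acetylcholine EC80 with DMSO and 100% = DMSO without agonist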
# CHRM5 agonist = human M5 muscarinic receptor agonists, primary screen, CHO-K1 cells, Fluo-8 calcium fluorescence; Muscarinic acetylcholine receptor M5 (Homo sapiens), P08912; CHO-K1 hM5 cells; 0% DMSO wells, 100% maximal acetylcholine response; activation, % at 3 µM; actives 0.19% (n = 360,000); AID 624037, 2012;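 active = activation above the run's mean over test compounds plus 3 SD, cut at about 23% in these data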;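 note: signal is peak over basal fluorescence ratio across the kinetic read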
# Numbers without * were called inactive.
SMILES,CHRM5 antagonist,M5 PAM,M4 ag,CHRM4 PAM,M4 antag,CHRM5 agonist
CCN(CC)CCOC(=O)C1(c2ccc([N+](=O)[O-])cc2)CCCC1,84*,-19,2,-17,49*,-2
Cn1c(-c2ccc3c(c2)OCO3)cnc1NCc1cccc(Cl)c1,12,-20,2,-25,32*,-7
Cc1c(C(=O)NCc2ccc(C(F)(F)F)cc2)sc(=O)n1Cc1cccc(F)c1,32*,-6,54*,-5,30*,50*
Cc1ccc2c(c1)NC(=O)[C@@]1(C)[C@@H](c3ccccc3)[C@H]3COc4ccccc4[C@@H]3N1C2=O,0,-1,1,-9,6,-1
CC(C)CNC(=O)CSc1ccc(S(=O)(=O)N2CCN(C)CC2)cn1,5,7,0,8,-1,1
O=C(N1CCCC1)C12CCC3CC(CC(C3)C1)C2,-6,19*,0,8,-14,-8
O=C(CCl)N(c1ccccc1)c1c[nH]c2ccccc12,-2,-3,2,2,0,-5
COc1cc2c(cc1OC)C(c1ccc(Br)cc1)NC(=O)C2 (centres undefined),11,3,3,3,-4,-4
CCOc1cccc(-c2c(C(=O)N/N=C/c3ccc(Br)cc3)nnn2-c2nonc2N)c1,1,18*,9,15,-1,18
O=c1oc2cc(O)ccc2cc1-c1nc2ccccc2o1,20,-21,41*,-14,22,27*
O=C(c1cccs1)N1CCN(Cc2nc(-c3ccccc3)no2)CC1,4,-3,1,2,-6,1
CC1=NOC(=O)/C1=C\c1ccc(-c2cc(Cl)ccc2Cl)o1,12,5,1,3,7,-2
COc1cccc(NC(=O)C2CC(=O)N(Cc3ccco3)C2)c1 (centres undefined),-5,2,2,21*,-6,0
CC(=O)c1ccc(OCc2cc(C(=O)N3CCN(C4CCCC4)C(=O)C3)no2)cc1,-3,4,3,-3,2,1
Nc1nc(-c2ccc3c(c2)CCCC3)cs1,10,20*,-2,12,-15,-2
COc1ccccc1C(=O)NCCC(=O)NC(C)c1ccc(-n2ccnc2)cc1 (centres undefined),7,-8,0,4,-16,-4
Cc1ccc2c(c1)[C@H]1[C@H](CO2)[C@H](c2ccccc2)[C@]2(C)C(=O)Nc3ccccc3C(=O)N12,21,-34,1,-14,60*,-7
Cc1ccccc1S(=O)(=O)Cc1ccc(C(=O)N(C)C2CCCCC2)o1,-5,-4,4,-4,2,1
Cc1csc(C(=O)O)c1NC(=O)c1ccc(F)cc1,12,-3,1,0,-13,-2
Cc1nc(-c2nnc(-c3ccccc3)o2)c(C(F)(F)F)o1,14,-20,13,-20,29*,0
N#C[C@H]1C2OC2c2ccccc2N1C(=O)c1ccccc1 (some centres undefined),4,-1,0,4,-1,0
C=CCN(c1ccc(C(=O)N2CCN(c3ccc(F)cc3)CC2)cc1)S(C)(=O)=O,42*,-2,1,4,-3,3
COc1cccc(NC(=O)c2ccc3nc(C)c(N(C)Cc4ccc(NC(C)=O)cc4)n3c2)c1,6,-6,3,-2,-12,-1
COc1ccccc1NS(=O)(=O)c1cc(C(=O)Nc2ccc(S(=O)(=O)Nc3onc(C)c3C)cc2)ccc1C,15,1,0,4,3,-3

# Source: PubChem
